Measured values collected from several papers.
PDE10A: cAMP and cAMP-inhibited cGMP 3',5'-cyclic phosphodiesterase 10A (PDE10A, Homo sapiens, UniProt Q9Y233)
DRD3: D(3) dopamine receptor (DRD3, Homo sapiens, UniProt P35462)

Structure (SMILES) | target | assay | conditions | measurement | value
CCOC(=O)[C@@]12C[C@@H]1[C@@H](n1cnc3c(NCCCCc4ccccc4)nc(C#Cc4ccc(Cl)s4)nc31)[C@H](O)[C@@H]2O | Sodium-dependent dopamine transporter (SLC6A3, Homo sapiens, UniProt Q01959) | ligand displacement, radioligand | 10 µM | inhibition | 9%
COc1ccc2oc(-c3ccc4nc(N)oc4c3)c/c(=N\c3ccccc3NC(=O)CCN)c2c1 | Discoidin domain-containing receptor 2 (DDR2, Homo sapiens, UniProt Q16832) | binding | 1 µM | remaining binding | 85%
COc1cc2ncnc(Cc3ccnc(-c4ccccc4)c3)c2cc1OC | PDE10A | enzyme activity, inhibitor, FP | 0.1 µM | inhibition | 58%
C1=C/COCc2cc(ccc2OCCN2CCCC2)Nc2nccc(n2)-c2cccc(c2)COC/1 | AP2-associated protein kinase 1 (AAK1, Homo sapiens, UniProt Q2M2I8) | binding | 0.1 µM | remaining binding | 52%
Cc1[nH]c(C)c(S(=O)(=O)Nc2ccc(C(F)(F)F)c(Cl)c2)c1C(=O)N1C[C@@H](F)[C@H](F)C1 (relative stereo) | DRD3 | β-arrestin recruitment, agonist | 90 min | Emax | 101%
COc1ccc(Cc2ccnc3ccccc23)cc1OC | PDE10A | enzyme activity, inhibitor, FP | 0.1 µM | inhibition | 11%
Cc1[nH]c(C)c(S(=O)(=O)Nc2cc(Cl)cc(Cl)c2Cl)c1C(=O)N1CCC(F)(F)C1 | DRD3 | β-arrestin recruitment, agonist | 90 min | Emax | 103%
CCCCC(=O)Nc1ccc(-c2ccc3ncn(CCC)c(=O)c3c2)cn1 | Leukocyte tyrosine kinase receptor (LTK, Homo sapiens, UniProt P29376) | binding, competition with immobilised ligand | 0.5 µM | remaining binding | 100%
Cc1[nH]c(C)c(S(=O)(=O)Nc2ccc(Cl)c(C(F)(F)F)c2)c1C(=O)N1CCC(F)(F)C1 | DRD3 | β-arrestin recruitment, agonist | 90 min | Emax | 109%
COc1cc2ccnc(C(=O)c3cccc4ccccc34)c2cc1OC | PDE10A | enzyme activity, inhibitor, FP | 0.1 µM | inhibition | 0%
[2H]C1([2H])CCC([2H])([2H])N1C(=O)c1c(C)[nH]c(C)c1S(=O)(=O)Nc1ccc(C(F)(F)F)c(Cl)c1 | DRD3 | β-arrestin recruitment, agonist | 90 min | Emax | 92%
COc1ccc(Cc2nccc3cc(OC)c(OC)cc23)cc1 | PDE10A | enzyme activity, inhibitor, FP | 0.1 µM | inhibition | 38%
